System: MS2 coat protein
Assay: apparent Kd, MS2 coat protein; higher = weaker binding; RNA-MaP array; FMN 200 µM where present
Procedure, shortened: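 On Illumina sequencing-chip clusters, designs were transcribed by stalled E. coli RNA polymerase and titrated with SNAP-549-labelled MS2 coat protein (0.7 or 1.5 nM, doubling to 3 µM), without and then with constant ligand, in 100 mM Tris-HCl pH 7.5, 80 mM KCl, 4 mM MgCl2, BSA, DTT, yeast tRNA and Tween-20. Apparent Kd is the median of filtered per-cluster curve fits to green signal normalised to red-channel RNA signal and control-cluster median Fmax.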

[1] = designed as: OFF switch for flavin mononucleotide, no ligand
[2] = ligand present: flavin mononucleotide, designed as: OFF switch for flavin mononucleotide
[3] = designed as: ON switch for flavin mononucleotide, no ligand
[4] = ligand present: flavin mononucleotide, designed as: ON switch for flavin mononucleotide

Sequence | apparent Kd [1] | apparent Kd [2] | apparent Kd [3] | apparent Kd [4]
AACAUGUGAGGAUAUUAGUUGUACGUCAAUAGACGUAUAAGUGAGAAGGCACAUGAGGAUCACCCAUGUUCCUG | 43.7 nM | 464 nM | – | –
GGAUGACAAAGUCAUCCAAUACGAACAUGAGGAUCACCCAUGUAGGAUAUGCAUCUCAAAGAGAUGCAGAAGGACAUGUGCCUU | 36.9 nM | 272 nM | – | –
UGCGUACAAGCGGACAUGAGGAUCACCCAUGUAGUCUUAUGCGAGGAUAUCGGGAAGGAGGAUUCCGAGAAGGUGCGGUGAGCC | – | – | 17.5 nM | 15.2 nM
GCGUGACGGUGCGCGAGUGGACGGAGAAGGCAGACAUGAGGAUCACCCAUGUGAGCCUGCUAUUCUGAGGAUAUCCGUUCGCAC | 32.5 nM | 150 nM | – | –
CGUAACUGCAUAGGAUAUUGAUACAUGAGGAUCACCCAUGUUUUUCGGAUUAGAUAUAUACUUAGCAAGAAGGAUGGAGUUACG | – | – | 9.58 nM | 6.57 nM
GGAAUAUUUACAGGAUAUGUUUUGUUAAGUCGAGCAGAAGGGUGGAUGUCUUACACGGUUUGUUACAUGAGGAUCACCCAUGUC | – | – | 264 nM | 260 nM
ACUUGUGAAGGAUAUACUGGCGACAUGCGCUCAACACGCGCACAUGAGGAUCACCCAUGUAGAAGGUCAAACAU | 24.7 nM | 34.8 nM | – | –
GCGUCAGGAGGAUAUACAUGAGGAUCACCCAUGUAACACGGGAUAGUAGUAUAGUAGAGUAGAAGGCCUAUAGU | 37.5 nM | 46 nM | – | –
ACCUGACAUGAGGAUCACCCAUGUGAGGAUAUGUACAUCAGGAAAAAAAAACUGAUGUACAGAAGGCACUUGGG | 25.4 nM | 37.1 nM | – | –
UUUUAAUAAGAGAAGGAGCACUACAUGAGGAUCACCCAUGUGUUAGUAGUUAGGAUAUUUAAUAACAUGAGGAUCACCCAUGUA | – | – | 167 nM | 74.2 nM
CGGCACCGAGGAUAUACAUGAGGAUCACCCAUGUUUGUUGGGCCCUUAAGAUCUACGUGUAGAAGGUGGGUCGA | 131 nM | 167 nM | – | –
UGGUACAUGGGAGGAUAUGGGAUGAUAACAUGAGGAUCACCCAUGUUAAAGAUGCCGAGAGGCAACUAGAAGGCCCAUGUACCU | – | – | 281 nM | 62.4 nM
CUAGCAACAUGAGGAUCACCCAUGUAGGAUAUCGCUAUUGUAAUCAUGAAACAUGAUUACAAUAGCGAGAAGGACAUAUGCUAA | 7.96 nM | 10.8 nM | – | –
UUUGUUGUUGUGAGGAUAUACUGUUUGUUUUGUUUGUAGAAGGUACAUGAGGAUCACCCAUGUUGGUUGUUUUU | 26.4 nM | 25.1 nM | – | –
GGCUACGUUUCGUAGCAGCUAGGUGAGGAUAUUCAAUUUUUCACAUGAGGAUCACCCAUGUAUGUGAAGAAGGCGCCUAGAAAA | – | – | 11.7 nM | 4.83 nM
GUACGUGGACAGAAGGUGACAUGAGGAUCACCCAUGUUAGUUGAGGUACCAGCGAUCCGCGUGAUUGAGGAUAUGUCUGCGGGC | 16.1 nM | 42.4 nM | – | –
CGCUGCCACGCAGGAUAUGCAUUGGAUUACAAUGCAGAAGGGCGAUUACAUGAGGAUCACCCAUGUGUCGGCAGUGAAGAAGAG | – | – | 657 nM | 44.9 nM
AUUAUUAUAUUAUACAUGAGGAUCACCCAUGUUAUAAGUCAUGAGGAUAUGGUAUUGUAGUUUUUCCAGAAGGCAUUUAACUUA | – | – | 10.3 nM | 6.04 nM
GCCAUCGUAUGAGGAUAUGGCACCGCAACGGUGCCAGAAGGCAUGUCAAUAGACAUGAGGAUCACCCAUGUGUUAUCGAUGGCA | – | – | 153 nM | 13.9 nM
GGUCGUCACAUAUACAUGAGGAUCACCCAUGUAAAAUAACAUGAGGAUAUGGAUCCUAAUUGGAUCCAGAAGGCAUGGACGACC | – | – | 6.29 nM | 5.53 nM
ACAUACGAUAGUAUGCCUGAGGGCAGAAGGCACAUGAGGAUCACCCAUGUAACGAUCUCUUCAAGUGAGGAUAUGUGCUCAUUG | 49.8 nM | 52.2 nM | – | –

Sequence | apparent Kd [1] | apparent Kd [2] | apparent Kd [3] | apparent Kd [4]
GAAUAUUCGUUGUACAUGAGGAUCACCCAUGUGACUUUACAUGAGGAUAUGGAUUCUAAUUGGAUCCAGAAGGCAUGAAUAUUC | – | – | 171 nM | 35 nM
GGAACUUAGGGAGGAUAUAGGCGACAUGAGGAUCACCCAUGUACGGAGGGCUCUUCCCGUGUUCACUAGAAGGCCCAUGUUACC | 19.4 nM | 75 nM | – | –
CGCAUGUAAGGAUAUUAGUAGUAGUCAGAAUAGACUAUUACUGAGAAGGUACAUGAGGAUCACCCAUGUAAGCG | 62.9 nM | 419 nM | – | –
UUAAUUAACAAGAAGGCUAACAUGAGGAUCACCCAUGUUGUACAUGGAUAUAGAGGAUAUUGCUAAUAAUUAUUUAUCUUAAUU | 25.3 nM | 19.4 nM | – | –
UAGGUACAUGAGGAUCACCCAUGUGAGGAUAUAGAUGAAGAUUGCGAGAGGGAGAGGACUAGAAGGCACAGUGG | 33.3 nM | 36.8 nM | – | –
GUGUACAGAGGAUAUACAGGAGCUAGGAAACUAGCAACUUCACAUGAGGAUCACCCAUGUAGAAGGCUGUACAC | 15.3 nM | 49.7 nM | – | –
AAAGAGCAAGGAUAUACAUGAGGAUCACCCAUGUAGUACGUGAACCAGGUUUUCCUGAGUAGAAGGUGCAGACA | 36 nM | 34.3 nM | – | –
UCUAAUUAGUGAGGAUAUACAUAAUUUAUAACUGUAGAAGGCACAAACCUCAAGACAUGAGGAUCACCCAUGUGGUAUUUAGAU | 150 nM | 354 nM | – | –
AAAAAACAUGAGGAUCACCCAUGUGAGGAUAUGACUUAAAUAAAGAAAGAAGAAAUAGUCAGAAGGCACAAAUA | 54.5 nM | 70.4 nM | – | –
GGGCUUUGGGAGAAGGUACAUUAAAUUAGUUUAACAUGAGGAUCACCCAUGUAAGGAUAUCCCAUCUUGUAUUAUGGUACAGCC | 12.8 nM | 12.8 nM | – | –
CACAAGAAAGUCGAAGGUUGAAGUAGAAGGUCUAUAACAUGACAUGAGGAUCACCCAUGUGCCAAGAAGGAUAUGCUUUAAUCG | 7.97 nM | 6.53 nM | – | –
GGUAUUCGAGGAUAUCGCAAACGAGACAUGAGGAUCACCCAUGUCCCUCAUGCUUGUCGGCGAGAAGGCGACAAGC | 14.8 nM | 17.7 nM | – | –
AUACAUGAGGAUCACCCAUGUAAUUAAUUAACUUGUAAGAUCAAGGAUAUCAGCUCGAUUAGAGCUGAGAAGGUGAUCACAUGU | – | – | 260 nM | 253 nM
CUGUUCCAUGUAGGAUAUGCAUAUUCUCAUUAUGCAGAAGGACAUGAGGAUCACCCAUGUAUGUUAUUAUCAUAUGUUACAUGU | 34.3 nM | 241 nM | – | –
CGCUCAAGAGAGAAGGAUAGAGUCAGAAGGCGUUACAUGAGGAUCACCCAUGUAUAGUAGUGUAACGAGGAUAUGAAAUGAGCG | 194 nM | 250 nM | – | –
AUUUAAUUUAGCGAGAUCACAUGAGGAUCACCCAUGUAUAUAUAGGAUAUCAGCUCGAAUAGAGCUGAGAAGGAUAUAUACCGC | 90.3 nM | 157 nM | – | –
AUUUAGUGAGGAUAUGUGGCUUCGAUCGUGAGAUCGAGGCUACAGAAGGCACAUGAGGAUCACCCAUGUUCCUU | 13.2 nM | 55.9 nM | – | –
CCUAUGUGAGGAUAUGGUGUUGGCCACAAGGAAAAGCUCCUCCAGAAGGCACAUGAGGAUCACCCAUGUCGUGG | 21.5 nM | 115 nM | – | –
AUCCUGCGAGGAUAUACAUAAUUUUUUUCAUUUUGACUCGAACAUGAGGAUCACCCAUGUAGAAGGUGCUACAC | 36.7 nM | 32.5 nM | – | –
UAUAUAUAGGCAGGAUAUACAUGUAUAUAUAAUUUUUUAUAUAUUAUUACAUGAGGAUCACCCAUGUAGAAGGGCCAUAUUAUA | 34.8 nM | 51 nM | – | –
AAAUCUCAGAUAGGAUAUAUAGGAUAACUUAAGACCUAACAUGAGGAUCACCCAUGUGAUUAUUCGUAGAAGGAUCAUUGAACC | – | – | 210 nM | 233 nM
